Measured values taken from ChEMBL document CHEMBL1154352, “Toll-like receptor 7 selective synthetic oligoribonucleotide agonists: synthesis and structure-activity relationship studies” (J Med Chem, 2009).
Active and inactive are the calls of the source. No cut-off for these calls is given here.

Key:
Splenocyte [1] = assay: Immunomodulatory activity in C57BL/6 mouse splenocytes bearing TLR7 receptor assessed as IL12 release at 100 ug/ml after 24 hrs by ELISA; format: functional, cell-based
In short: (§1)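 C57BL/6 splenocytes in RPMI 1640 with 10% FBS, penicillin/streptomycin, 2 mM L-glutamine, plated at 5 × 10^6 cells/mL; compounds in PBS added, 37 °C for 24 h. Supernatant IL-12 and IL-6 by ELISA; representative of three independent experiments.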

Splenocyte [2] = assay: Immunomodulatory activity in C57BL/6 mouse splenocytes bearing TLR7 receptor assessed as IL6 release at 100 ug/ml after 24 hrs by ELISA; format: functional, cell-based; in short: as §1
Homo sapiens = species on record: Homo sapiens; assay: Ratio of human TLR7 activity to human TLR8 activity
In short: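 TLR7/TLR8 ratio computed from fold NF-κB (SEAP reporter) activation in HEK293 cells stably expressing human TLR7 versus TLR8, compounds at 50 μg/mL, 18 h exposure; representative of three independent experiments.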

[3] = biological target: T1, Toll-like receptor 9 (Mus musculus) (UniProt Q9EQU3); assay: Activation of mouse TLR9 expressed in HEK293 assessed as induction of NF-kappaB activity reporter gene assay; format: cell-based
T1 sequence (whole entry): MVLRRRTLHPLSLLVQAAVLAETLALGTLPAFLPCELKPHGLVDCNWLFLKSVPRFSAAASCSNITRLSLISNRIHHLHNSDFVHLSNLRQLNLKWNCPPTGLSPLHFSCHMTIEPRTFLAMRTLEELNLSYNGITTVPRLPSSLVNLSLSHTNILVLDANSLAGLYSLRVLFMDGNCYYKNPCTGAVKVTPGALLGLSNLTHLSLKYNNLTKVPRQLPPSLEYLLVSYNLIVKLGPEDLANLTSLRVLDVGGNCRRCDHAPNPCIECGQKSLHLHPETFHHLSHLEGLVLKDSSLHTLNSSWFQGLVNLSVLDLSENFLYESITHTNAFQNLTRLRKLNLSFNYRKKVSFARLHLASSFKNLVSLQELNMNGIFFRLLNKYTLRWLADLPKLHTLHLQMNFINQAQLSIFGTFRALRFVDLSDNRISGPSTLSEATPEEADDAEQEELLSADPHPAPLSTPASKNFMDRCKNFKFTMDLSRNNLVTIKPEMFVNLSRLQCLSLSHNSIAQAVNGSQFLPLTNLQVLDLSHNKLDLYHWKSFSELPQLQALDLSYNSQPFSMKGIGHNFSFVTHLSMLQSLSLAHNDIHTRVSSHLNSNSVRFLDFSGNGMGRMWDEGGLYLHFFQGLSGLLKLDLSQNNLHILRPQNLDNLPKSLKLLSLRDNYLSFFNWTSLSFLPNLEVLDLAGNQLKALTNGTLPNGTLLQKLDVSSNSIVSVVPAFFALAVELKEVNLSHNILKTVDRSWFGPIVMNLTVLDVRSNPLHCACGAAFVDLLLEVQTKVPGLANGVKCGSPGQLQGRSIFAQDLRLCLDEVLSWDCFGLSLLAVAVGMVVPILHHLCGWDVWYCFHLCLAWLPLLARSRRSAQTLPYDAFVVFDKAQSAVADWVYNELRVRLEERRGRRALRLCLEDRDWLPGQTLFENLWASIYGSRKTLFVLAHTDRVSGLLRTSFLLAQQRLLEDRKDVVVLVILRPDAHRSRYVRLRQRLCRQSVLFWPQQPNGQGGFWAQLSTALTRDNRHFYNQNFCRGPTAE

[4] = biological target: T2, Toll-like receptor 7 (Homo sapiens) (UniProt Q9NYK1); assay: Activation of human TLR7 expressed in HEK293XL assessed as fold induction of NF-kappaB activity at 50 ug/ml after 18 hrs by reporter gene assay relative to control
T2 sequence (whole entry): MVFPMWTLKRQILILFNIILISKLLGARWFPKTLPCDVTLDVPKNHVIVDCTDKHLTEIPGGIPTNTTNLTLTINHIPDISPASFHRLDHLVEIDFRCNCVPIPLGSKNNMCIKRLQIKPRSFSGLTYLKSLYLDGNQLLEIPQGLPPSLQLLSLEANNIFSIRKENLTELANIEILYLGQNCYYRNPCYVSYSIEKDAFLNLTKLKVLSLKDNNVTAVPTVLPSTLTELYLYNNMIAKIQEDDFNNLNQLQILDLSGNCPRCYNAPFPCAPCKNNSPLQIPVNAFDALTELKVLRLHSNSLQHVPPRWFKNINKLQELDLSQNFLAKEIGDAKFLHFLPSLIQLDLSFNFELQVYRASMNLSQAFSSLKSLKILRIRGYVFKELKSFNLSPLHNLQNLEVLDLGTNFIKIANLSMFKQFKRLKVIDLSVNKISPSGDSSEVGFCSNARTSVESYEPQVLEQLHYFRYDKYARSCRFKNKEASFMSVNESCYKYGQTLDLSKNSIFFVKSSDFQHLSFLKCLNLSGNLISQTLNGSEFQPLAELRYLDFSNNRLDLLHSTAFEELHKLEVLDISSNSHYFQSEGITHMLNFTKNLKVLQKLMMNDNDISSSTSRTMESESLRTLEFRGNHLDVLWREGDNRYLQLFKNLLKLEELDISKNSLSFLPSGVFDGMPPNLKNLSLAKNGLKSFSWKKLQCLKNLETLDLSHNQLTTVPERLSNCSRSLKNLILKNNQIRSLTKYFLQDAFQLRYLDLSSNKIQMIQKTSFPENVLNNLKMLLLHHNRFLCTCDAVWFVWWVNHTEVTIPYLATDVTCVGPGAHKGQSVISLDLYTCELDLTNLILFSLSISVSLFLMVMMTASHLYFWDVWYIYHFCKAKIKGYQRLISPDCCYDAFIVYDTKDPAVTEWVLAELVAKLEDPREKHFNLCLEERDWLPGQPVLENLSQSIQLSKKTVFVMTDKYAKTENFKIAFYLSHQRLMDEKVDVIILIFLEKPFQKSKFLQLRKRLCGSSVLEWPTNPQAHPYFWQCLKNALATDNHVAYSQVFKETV
In short: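 HEK293 cells stably expressing human TLR7 or TLR8, transiently transfected with SEAP reporter plasmid; medium replaced, SIMRA compounds added, 18 h incubation. Supernatant SEAP measured by QuantiBlue; expressed as fold increase in NF-κB activity over PBS control. Tabulated data at 50 μg/mL, representative of three independent experiments.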

Row | Structure (SMILES) | Activity (Splenocyte [1]) | Activity (Splenocyte [2]) | Ratio (Homo sapiens) | Activity [3] | fold change (FC) [4]
1 | Nc1ccn([C@@H]2O[C@H](COP(=O)(S)O[C@H]3[C@@H](O)[C@H](n4cnc5c(N)ncnc54)O[C@@H]3CO)[C@@H](OP(=O)(S)OC[C@H]3O[C@@H](n4ccc(=O)[nH]c4=O)[C@H](O)[C@@H]3OP(=O)(S)OC[C@H]3O[C@@H](n4ccc(=O)[nH]c4=O)[C@H](O)[C@@H]3OP(=O)(S)OC[C@H]3O[C@@H](n4ccc5c(=O)[nH]c(N)nc54)[C@H](O)[C@@H]3OP(=O)(S)OC[C@H]3O[C@@H](n4cnc5c(N)ncnc54)[C@H](O)[C@@H]3OP(=O)(S)OC[C@H]3O[C@@H](n4ccc(N)nc4=O)[C@H](O)[C@@H]3OP(=O)(S)OC[C@H]3O[C@@H](n4ccc(=O)[nH]c4=O)[C@H](O)[C@@H]3OP(=O)(S)OC[C@H]3O[C@@H](n4ccc(=O)[nH]c4=O)[C@H](O)[C@@H]3OP(=O)(S)OC[C@H]3O[C@@H](n4ccc5c(=O)[nH]c(N)nc54)[C@H](O)[C@@H]3OP(=O)(S)OC[C@H]3O[C@@H](n4cnc5c(N)ncnc54)[C@H](O)[C@@H]3OP(=O)(S)OCC(O)COP(=O)(S)O[C@H]3[C@@H](O)[C@H](n4cnc5c(N)ncnc54)O[C@@H]3COP(=O)(S)O[C@H]3[C@@H](O)[C@H](n4ccc5c(=O)[nH]c(N)nc54)O[C@@H]3COP(=O)(S)O[C@H]3[C@@H](O)[C@H](n4ccc(=O)[nH]c4=O)O[C@@H]3COP(=O)(S)O[C@H]3[C@@H](O)[C@H](n4ccc(=O)[nH]c4=O)O[C@@H]3COP(=O)(S)O[C@H]3[C@@H](O)[C@H](n4ccc(N)nc4=O)O[C@@H]3COP(=O)(S)O[C@H]3[C@@H](O)[C@H](n4cnc5c(N)ncnc54)O[C@@H]3COP(=O)(S)O[C@H]3[C@@H](O)[C@H](n4ccc5c(=O)[nH]c(N)nc54)O[C@@H]3COP(=O)(S)O[C@H]3[C@@H](O)[C@H](n4ccc(=O)[nH]c4=O)O[C@@H]3COP(=O)(S)O[C@H]3[C@@H](O)[C@H](n4ccc(=O)[nH]c4=O)O[C@@H]3COP(=O)(S)O[C@H]3[C@@H](O)[C@H](n4ccc(N)nc4=O)O[C@@H]3COP(=O)(S)O[C@H]3[C@@H](O)[C@H](n4cnc5c(N)ncnc54)O[C@@H]3CO)[C@H]2O)c(=O)n1 (stereo not given in full) | Active | Active | 6.5 | inactive | 9.1
2 | Nc1ccn([C@@H]2O[C@H](COP(=O)(S)O[C@H]3[C@@H](O)[C@H](n4cnc5c(N)ncnc54)O[C@@H]3COP(=O)(S)O[C@H]3[C@@H](O)[C@H](n4ccc5c(=O)[nH]c(N)nc54)O[C@@H]3COP(=O)(S)O[C@H]3[C@@H](O)[C@H](n4ccc(=O)[nH]c4=O)O[C@@H]3COP(=O)(S)O[C@H]3[C@@H](O)[C@H](n4ccc(=O)[nH]c4=O)O[C@@H]3COP(=O)(S)O[C@H]3[C@@H](O)[C@H](n4cnc5c(N)ncnc54)O[C@@H]3COP(=O)(S)O[C@H]3[C@@H](O)[C@H](n4cnc5c(N)ncnc54)O[C@@H]3CO)[C@@H](OP(=O)(S)OC[C@H]3O[C@@H](n4ccc5c(=O)[nH]c(N)nc54)[C@H](O)[C@@H]3OP(=O)(S)OC[C@H]3O[C@@H](n4ccc(N)nc4=O)[C@H](O)[C@@H]3OP(=O)(S)OC[C@H]3O[C@@H](n4ccc(=O)[nH]c4=O)[C@H](O)[C@@H]3OP(=O)(S)OC[C@H]3O[C@@H](n4ccc5c(=O)[nH]c(N)nc54)[C@H](O)[C@@H]3OP(=O)(S)OCC(O)COP(=O)(S)O[C@H]3[C@@H](O)[C@H](n4ccc5c(=O)[nH]c(N)nc54)O[C@@H]3COP(=O)(S)O[C@H]3[C@@H](O)[C@H](n4ccc(=O)[nH]c4=O)O[C@@H]3COP(=O)(S)O[C@H]3[C@@H](O)[C@H](n4ccc(N)nc4=O)O[C@@H]3COP(=O)(S)O[C@H]3[C@@H](O)[C@H](n4ccc5c(=O)[nH]c(N)nc54)O[C@@H]3COP(=O)(S)O[C@H]3[C@@H](O)[C@H](n4ccc(N)nc4=O)O[C@@H]3COP(=O)(S)O[C@H]3[C@@H](O)[C@H](n4cnc5c(N)ncnc54)O[C@@H]3COP(=O)(S)O[C@H]3[C@@H](O)[C@H](n4ccc5c(=O)[nH]c(N)nc54)O[C@@H]3COP(=O)(S)O[C@H]3[C@@H](O)[C@H](n4ccc(=O)[nH]c4=O)O[C@@H]3COP(=O)(S)O[C@H]3[C@@H](O)[C@H](n4ccc(=O)[nH]c4=O)O[C@@H]3COP(=O)(S)O[C@H]3[C@@H](O)[C@H](n4cnc5c(N)ncnc54)O[C@@H]3COP(=O)(S)O[C@H]3[C@@H](O)[C@H](n4cnc5c(N)ncnc54)O[C@@H]3CO)[C@H]2O)c(=O)n1 (stereo not given in full) | Active | Active | 114 | inactive | 22.9
